The values that follow come from ChEMBL document CHEMBL1153345, “Novel tricyclic inhibitors of IkappaB kinase” (J Med Chem, 2009).

The target in series [1] is T1, Inhibitor of nuclear factor kappa-B kinase subunit alpha (Homo sapiens, UniProt O15111).
T1 sequence (O15111 whole entry): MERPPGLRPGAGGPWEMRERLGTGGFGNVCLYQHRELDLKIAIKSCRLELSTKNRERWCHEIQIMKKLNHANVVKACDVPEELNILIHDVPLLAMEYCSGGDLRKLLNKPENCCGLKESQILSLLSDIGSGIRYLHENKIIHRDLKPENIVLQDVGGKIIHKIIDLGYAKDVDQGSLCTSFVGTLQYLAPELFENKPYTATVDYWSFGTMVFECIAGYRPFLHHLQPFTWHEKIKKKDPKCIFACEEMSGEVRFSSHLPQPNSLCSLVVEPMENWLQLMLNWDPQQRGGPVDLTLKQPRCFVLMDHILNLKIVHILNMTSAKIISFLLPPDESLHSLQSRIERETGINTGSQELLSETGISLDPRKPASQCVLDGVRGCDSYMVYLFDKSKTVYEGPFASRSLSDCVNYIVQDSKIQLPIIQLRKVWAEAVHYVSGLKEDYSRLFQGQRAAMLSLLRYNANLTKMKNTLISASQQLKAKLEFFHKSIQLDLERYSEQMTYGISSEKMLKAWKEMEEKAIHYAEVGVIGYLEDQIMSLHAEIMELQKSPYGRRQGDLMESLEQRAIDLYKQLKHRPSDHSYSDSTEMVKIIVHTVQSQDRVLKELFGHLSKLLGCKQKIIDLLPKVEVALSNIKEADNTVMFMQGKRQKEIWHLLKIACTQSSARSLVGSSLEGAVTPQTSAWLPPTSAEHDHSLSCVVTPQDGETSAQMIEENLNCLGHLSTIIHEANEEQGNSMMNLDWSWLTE
Briefly: Inhibition of IKK1-mediated phosphorylation of GST-IkappaBalpha fusion protein afterr 60 mins by fluorescence polarization assay. The method, boiled down: (§1)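 GST-IκBα (50 µg/mL) with 20 µM ATP in 25 mM Tris-HCl pH 7.5, 7.5 mM MgCl2, 1 mM DTT, 5% glycerol, BSA; reaction started by adding IKK enzyme (IKK-2 typically 3 µg/mL final) at room temperature. Stopped after 60 min with 33 mM EDTA. Phospho-IκBα quantified by fluorescence polarization, competing with a fluorescein-labelled phosphopeptide for anti-phospho-IκBα antibody.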
Background: In fluorescence polarisation assays a small probe gives low polarisation when free and higher when bound to something large.

The target of series [2] is T2, Inhibitor of nuclear factor kappa-B kinase subunit beta (Homo sapiens, UniProt O14920).
T2 sequence (O14920 whole entry): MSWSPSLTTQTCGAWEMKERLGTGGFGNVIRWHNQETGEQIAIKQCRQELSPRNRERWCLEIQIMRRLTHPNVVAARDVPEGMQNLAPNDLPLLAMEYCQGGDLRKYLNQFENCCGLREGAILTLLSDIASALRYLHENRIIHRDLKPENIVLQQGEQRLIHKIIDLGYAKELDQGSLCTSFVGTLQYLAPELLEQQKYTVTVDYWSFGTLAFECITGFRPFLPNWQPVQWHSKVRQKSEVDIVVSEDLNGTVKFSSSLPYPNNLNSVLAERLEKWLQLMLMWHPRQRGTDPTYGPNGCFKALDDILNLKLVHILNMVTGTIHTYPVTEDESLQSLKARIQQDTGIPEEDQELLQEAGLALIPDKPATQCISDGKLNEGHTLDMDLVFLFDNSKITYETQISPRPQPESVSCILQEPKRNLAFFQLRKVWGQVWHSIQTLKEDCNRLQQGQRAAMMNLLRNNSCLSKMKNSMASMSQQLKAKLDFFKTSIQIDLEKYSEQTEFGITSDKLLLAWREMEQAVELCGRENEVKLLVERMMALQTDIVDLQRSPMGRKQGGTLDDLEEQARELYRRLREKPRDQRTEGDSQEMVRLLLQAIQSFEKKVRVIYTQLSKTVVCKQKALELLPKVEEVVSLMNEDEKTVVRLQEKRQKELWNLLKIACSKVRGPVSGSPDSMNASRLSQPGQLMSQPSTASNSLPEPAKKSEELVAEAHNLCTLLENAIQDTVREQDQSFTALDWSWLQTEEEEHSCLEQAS
Kind of series: Inhibition of IKK2-mediated phosphorylation of GST-IkappaBalpha fusion protein afterr 60 mins by fluorescence polarization assay. A digest of the protocol:
as §1

The next series has as its system PBMC. Briefly: Inhibition of LPS-induced TNFalpha production in human PBMC preincubated for 30 mins before LPS challenge measured afterr 6 hrs by ELISA. The format is functional, cell-based. The method, boiled down:
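PBMCs from healthy donor blood, isolated over ficoll in RPMI containing EDTA and polymyxin, then resuspended in RPMI/10% FBS at 1 × 10^6 cells/mL. Compound preincubated 30 min, then LPS added (25 ng/mL final). Incubated 6 h at 37 °C, 5% CO2; supernatant TNF-α measured by ELISA.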

For series [3], the system named is Liver microsomes. Briefly: Metabolic stability in rat liver microsomes assessed as clearance at 3 uM after 1 hr. The format is ADME, Microsome. The method, boiled down:
(§2)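 Liver microsomes (mouse, human or rat) at 1 mg/mL protein with 3 µM compound in 65 mM phosphate buffer pH 7.4 and 1 mM NADPH, 37 °C, 1 h. Samples taken at 0 and 15 min and quenched with acetonitrile. Metabolic rate calculated from parent disappearance between 0 and 15 min.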
For orientation: Liver microsomes are vesicles of endoplasmic reticulum, rich in cytochrome P450 enzymes.

For series [4], the system named is Liver microsomes. Kind of series: Metabolic stability in human liver microsomes assessed as clearance at 3 uM after 1 hr. The format is ADME, Microsome. The method, boiled down: as §2
Series [5] is described as follows: Metabolic stability in mouse liver microsomes assessed as clearance at 3 uM after 1 hr. Format: ADME, Microsome. A digest of the protocol:
as §2

Series [6] is described as follows: Cmax in rat at 2 mg/kg, iv. The format is ADME, organism-based. The arrangement: dose 2 mg/kg, route intravenous. The following applies: in vivo. A digest of the protocol:
(§3)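 Some compounds were dosed as a cassette of five compounds at 2 mg/kg each, after prescreening to exclude potent CYP inhibitors (IC50 < 10 µM).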

A short description of series [7]: AUC in rat at 2 mg/kg, iv. The format is ADME, organism-based. Also noted: dose 2 mg/kg, route intravenous. The following applies: plasma. The method, boiled down:
as §3

A short description of series [8]: Half life in rat at 2 mg/kg, iv. The format is ADME, organism-based. Also noted: dose 2 mg/kg, route intravenous. The note with it: in vivo. The method, boiled down: as §3
Series [9] can be described thus: Clearance in rat at 2 mg/kg, iv. The format is ADME, organism-based. Also noted: dose 2 mg/kg, route intravenous. The following applies: in vivo. A digest of the protocol:
as §3

The nature of series [10]: Volume of distribution at steady state in rat at 2 mg/kg, iv. The format is ADME, organism-based. Also noted: dose 2 mg/kg, route intravenous. The following applies: in vivo, read-out: Vdss. A digest of the protocol:
as §3

For the next series, the system named is Mus musculus. Kind of series: Inhibition of LPS-induced TNFalpha release in serum of BALB/c mouse at 10 mg/kg, po administered 4 hrs before LPS challenge measured afterr 90 mins by ELISA relative to control. Format: functional. The method, boiled down: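 Female BALB/c mice, 6-8 weeks old, acclimated at least 1 week. Compound given orally in 100% PEG300 (0.1 mL) about 4 h before ip LPS (E. coli O111:B4, 0.1 mL of 10 µg/mL in PBS; 50 µg/kg). Vehicle-only controls. Blood taken 90 min after LPS; serum TNF-α by ELISA; mean ± SEM, n = 8 per group.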
Background: In an ELISA, binding on a coated surface is turned into a signal by an enzyme label.

For `CNc1nc2sc(-c3cccc(CNC(=O)c4csnn4)c3)nc2c2c1ncn2C`, the results for the IC50 (in [1]; in series [2]; with PBMC) were 10000 nM, 16 nM and 82 nM, respectively. The CL in the series on Liver microsomes [3] was 0.14 nmol/mg/min; in the series on Liver microsomes [4], 0.16 nmol/mg/min; in [5] it was 0.23 nmol/mg/min. For the same compound, the Cmax (as a rule, the maximum level reached in the sampled fluid or tissue) in series [6] stood at 3.9 µM. The AUC (as a rule, the area under the concentration-time curve, a measure of exposure) in series [7] was determined as 5 µM·h. The half-life (commonly the time needed for the level to fall by half in the phase considered) in series [8] was 36 min. Also, in series [9], the clearance – broadly, a measure of how efficiently the substance is removed, as volume per time – worked out at 3 mL/min/kg. Further, the Vd in series [10] worked out at 0.2 L/kg. Also, the inhibition in vivo (as a rule, the change of the read-out against control, counted positive when it falls) at 10 mg/kg in the series on Mus musculus came out at 50%.
